Experimental data as given in ChEMBL document CHEMBL5724801, “EUbOPEN Chemogenomics Library - Multiplex” (2024).
Where “and” joins values, the source holds several entries; their conditions need not be identical. Equal values may be shown once.

Tested on: Fibroblast
Experiment: Multiplex assay against human fibroblast
Format: toxicity, cell-based
Outline: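 Hoechst33342, BioTracker Green Microtubule Cytoskeleton Dye, MitoTracker Red and Annexin V Alexa Fluor 680 were added to live cells at seeding, and imaging on a CQ1 microscope at 37°C and 5% CO2 followed compound addition. Gating by CellPathfinder machine learning separated cells into Hoechst high-intensity objects or normal cells, then normal cells into healthy, pyknosed or fragmented nuclei, then pyknosed cells into mitotic or apoptotic. Per cents of healthy-nucleus cells are reported for the tubulin, mitochondrial-mass and membrane-permeability phenotypes.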

[1] = 12 h, 1 µM, compound concentration 1 uM
[2] = 12 h, 10 µM, compound concentration 10 uM
[3] = 24 h, 1 µM, compound concentration 1 uM
[4] = 24 h, 10 µM, compound concentration 10 uM
[5] = 48 h, 1 µM, compound concentration 1 uM
[6] = 48 h, 10 µM, compound concentration 10 uM

## CCn1cnc2c(-c3ccc(F)c(-c4ccc(S(=O)(=O)CC)cc4OC)c3)cnnc21 [DARIGABAT]
[1]
  Population Apoptotic (%): 6.38% and 17.39%
  Population Fragmented Nuclei (%): 14.08% and 9%
  Population Healthy Nuclei (%): 52.82% and 80.09%
  Population Hoechst High Intensity Objects (%): 0%
  Population Membrane Permeable-Phenotype (%): 4% and 1.78%
  Population Mitochondria Different-Phenotype (%): 14.67% and 11.24%
  Population Mitotic Cells (%): 93.62% and 82.61%
  Population Normal (%): 100%
  Population Tubulin-Different-Phenotype (%): 21.33% and 23.08%
  Total Cell Count: 142 and 211
[2]
  Population Apoptotic (%): 12.5% and 19.64%
  Population Healthy Nuclei (%): 48.7% and 72.25%
  Population Hoechst High Intensity Objects (%): 0%
  Population Membrane Permeable-Phenotype (%): 13.33% and 8.61%
  Population Mitochondria Different-Phenotype (%): 14.67% and 16.56%
  Population Mitotic Cells (%): 87.5% and 80.36%
  Population Normal (%): 100%
  Population Tubulin-Different-Phenotype (%): 54.67% and 72.85%
  Total Cell Count: 154 and 209
[3]
  Population Apoptotic (%): 11.11% and 23.08%
  Population Fragmented Nuclei (%): 13.37% and 6.44%
  Population Healthy Nuclei (%): 60.47% and 87.13%
  Population Hoechst High Intensity Objects (%): 0%
  Population Membrane Permeable-Phenotype (%): 0.96% and 3.41%
  Population Mitochondria Different-Phenotype (%): 9.62% and 6.82%
  Population Mitotic Cells (%): 88.89% and 76.92%
  Population Normal (%): 100%
  Population Tubulin-Different-Phenotype (%): 19.23% and 19.89%
  Total Cell Count: 172 and 202
[4]
  Population Apoptotic (%): 23.08% and 22.22%
  Population Healthy Nuclei (%): 57.56% and 78.38%
  Population Hoechst High Intensity Objects (%): 0%
  Population Membrane Permeable-Phenotype (%): 11.11% and 3.45%
  Population Mitochondria Different-Phenotype (%): 14.14% and 19.54%
  Population Mitotic Cells (%): 76.92% and 77.78%
  Population Normal (%): 100%
  Population Tubulin-Different-Phenotype (%): 52.53% and 70.69%
  Total Cell Count: 172 and 222
[5]
  Population Apoptotic (%): 28.57% and 56.25%
  Population Fragmented Nuclei (%): 13.07% and 8%
  Population Healthy Nuclei (%): 82.95% and 84%
  Population Hoechst High Intensity Objects (%): 0%
  Population Membrane Permeable-Phenotype (%): 1.37% and 1.79%
  Population Mitochondria Different-Phenotype (%): 19.18% and 6.55%
  Population Mitotic Cells (%): 71.43% and 43.75%
  Population Normal (%): 100%
  Total Cell Count: 176 and 200
[6]
  Population Apoptotic (%): 34.62% and 60%
  Population Healthy Nuclei (%): 68.28% and 85.52%
  Population Hoechst High Intensity Objects (%): 0%
  Population Membrane Permeable-Phenotype (%): 4.72% and 11.64%
  Population Mitochondria Different-Phenotype (%): 15.75% and 8.99%
  Population Mitotic Cells (%): 65.38% and 40%
  Population Normal (%): 100%
  Population Tubulin-Different-Phenotype (%): 34.65% and 64.55%
  Total Cell Count: 186 and 221

## Cc1noc(C)c1-c1cnc2c(-c3ccc(C(=O)O)cc3)cn([C@@H](C)c3ccccn3)c2c1 [PLX-51107]
[1]
  Population Apoptotic (%): 4.44% and 12.9%
  Population Fragmented Nuclei (%): 10.26% and 3.93%
  Population Healthy Nuclei (%): 66.67% and 82.53%
  Population Hoechst High Intensity Objects (%): 0%
  Population Membrane Permeable-Phenotype (%): 4.62% and 1.06%
  Population Mitochondria Different-Phenotype (%): 10% and 6.88%
  Population Mitotic Cells (%): 95.56% and 87.1%
  Population Normal (%): 100%
  Population Pyknosed Nuclei (%): 23.08% and 13.54%
  Population Tubulin-Different-Phenotype (%): 11.54% and 14.81%
  Total Cell Count: 195 and 229
[2]
  Population Apoptotic (%): 16.13% and 16.67%
  Population Fragmented Nuclei (%): 6.25% and 5.33%
  Population Healthy Nuclei (%): 78.85% and 82.38%
  Population Hoechst High Intensity Objects (%): 0%
  Population Membrane Permeable-Phenotype (%): 4.27% and 2.99%
  Population Mitochondria Different-Phenotype (%): 12.8% and 10.95%
  Population Mitotic Cells (%): 83.87% and 83.33%
  Population Normal (%): 100%
  Population Pyknosed Nuclei (%): 14.9% and 12.3%
  Population Tubulin-Different-Phenotype (%): 14.63% and 21.89%
  Total Cell Count: 208 and 244
[3]
  Population Fragmented Nuclei (%): 8.57% and 3.9%
  Population Healthy Nuclei (%): 78.1% and 88.31%
  Population Hoechst High Intensity Objects (%): 0%
  Population Membrane Permeable-Phenotype (%): 2.44% and 0.98%
  Population Mitochondria Different-Phenotype (%): 4.88% and 3.43%
  Population Mitotic Cells (%): 82.14% and 94.44%
  Population Normal (%): 100%
  Population Pyknosed Nuclei (%): 13.33% and 7.79%
  Population Tubulin-Different-Phenotype (%): 7.32% and 10.29%
  Total Cell Count: 210 and 231
[4]
  Population Apoptotic (%): 20% and 14.81%
  Population Fragmented Nuclei (%): 7.04% and 7.47%
  Population Healthy Nuclei (%): 85.43% and 81.33%
  Population Hoechst High Intensity Objects (%): 0%
  Population Membrane Permeable-Phenotype (%): 3.53% and 2.04%
  Population Mitochondria Different-Phenotype (%): 11.18% and 6.63%
  Population Mitotic Cells (%): 80% and 85.19%
  Population Normal (%): 100%
  Population Pyknosed Nuclei (%): 7.54% and 11.2%
  Population Tubulin-Different-Phenotype (%): 12.94% and 15.31%
  Total Cell Count: 199 and 241
[5]
  Population Apoptotic (%): 30%
  Population Fragmented Nuclei (%): 11.06% and 8.8%
  Population Healthy Nuclei (%): 84.13% and 87.2%
  Population Hoechst High Intensity Objects (%): 0%
  Population Membrane Permeable-Phenotype (%): 0.57% and 3.67%
  Population Mitotic Cells (%): 70%
  Population Normal (%): 100%
  Population Pyknosed Nuclei (%): 4.81% and 4%
  Population Tubulin-Different-Phenotype (%): 4.57% and 11.93%
  Total Cell Count: 208 and 250
[6]
  Population Apoptotic (%): 28.57% and 50%
  Population Fragmented Nuclei (%): 7% and 9.25%
  Population Healthy Nuclei (%): 86% and 83.7%
  Population Hoechst High Intensity Objects (%): 0%
  Population Membrane Permeable-Phenotype (%): 3.49% and 1.05%
  Population Mitotic Cells (%): 71.43% and 50%
  Population Normal (%): 100%
  Population Pyknosed Nuclei (%): 7% and 7.05%
  Population Tubulin-Different-Phenotype (%): 10.47% and 9.47%
  Total Cell Count: 200 and 227
